Experimental data collected from several papers.
Compare with care: the assays were run in different laboratories.
Oprm1: Mu-type opioid receptor (Oprm1, Rattus norvegicus, UniProt P33535)

Compound | target | assay | conditions | measurement | result
CC[C@@H](C)[C@@H]1CN([C@H](Cc2ccc3ccccc3c2)CN2CCC[C@H]2CN2CCNC[C@@H]2CO)CCN1CCc1ccc(Cl)c(Cl)c1 | Oprm1 | ligand displacement, radioligand | 0.5 µM, 1 h, pH 7.5, cell membranes | remaining binding | 98.4%
C#Cc1n[nH]c2c(-c3cn(C(C)c4ccccn4)c(=O)[nH]c3=O)cc(F)cc12 (stereo not drawn) | Myosin light chain kinase, smooth muscle (MYLK, Homo sapiens, UniProt Q15746) | enzyme activity, inhibitor | 1 µM | inhibition | 4%
CC[C@@H](C)[C@@H]1CN([C@@H](CC2CCCCC2)CN2CCC[C@H]2CN2CCNC[C@@H]2CO)CCN1CCC12CC3CC(CC(C3)C1)C2 | Oprm1 | ligand displacement, radioligand | 0.5 µM, 1 h, pH 7.5, cell membranes | remaining binding | 101%
Nc1ncc(-c2nc(N3CCOCC3)nc(N3CCOCC3)n2)c(C(F)F)n1 | Mast/stem cell growth factor receptor Kit (KIT, Homo sapiens, UniProt P10721, V559D) | binding, competition with immobilised ligand | 10 µM | remaining binding | 18%
CC(C)(C)c1nc(-c2cccc(NS(=O)(=O)c3c(F)cccc3F)c2F)c(-c2ccnc(N)n2)s1 | Tau-tubulin kinase 1 (TTBK1, Homo sapiens, UniProt Q5TCY1) | enzyme activity, inhibitor, radiometric | 1 µM | remaining activity | 89%
COc1ncccc1-c1cnn2ccc(N3CCN(C(=O)OC(C)C)CC3)nc12 | Mitogen-activated protein kinase kinase kinase 19 (MAP3K19, Homo sapiens, UniProt Q56UN5) | binding, competition with immobilised ligand | 1 µM | remaining binding | 100%
C[C@@H](O)[C@@H]1CN([C@H](Cc2ccc3ccccc3c2)CN2CCC[C@H]2CN2CCNC[C@@H]2Cc2ccc3ccccc3c2)CCN1CCC12CC3CC(CC(C3)C1)C2 | Oprm1 | ligand displacement, radioligand | 0.5 µM, 1 h, pH 7.5, cell membranes | remaining binding | 107%
Cc1nn(C)cc1-c1nc2c(N3CCN(Cc4ccc(Cl)cc4)CC3)c(Cl)cnc2[nH]1 | Atypical kinase COQ8A, mitochondrial (COQ8A, Homo sapiens, UniProt Q8NI60) | binding, competition with immobilised ligand | 1 µM | remaining binding | 80%
Cn1cc(-c2cc(F)cc(N3CCn4c(cc5c4CCCC5)C3=O)c2CO)cc(Nc2ccc(N3CCN(C4COC4)CC3)cn2)c1=O | Phosphatidylinositol 4,5-bisphosphate 3-kinase catalytic subunit delta isoform (PIK3CD, Homo sapiens, UniProt O00329) | enzyme activity, inhibitor | 0.1 µM | inhibition | -1%
CCN(CC)CCCC[C@H](NC(=O)[C@H](CC(C)C)NC(=O)[C@H](C)NC(=O)[C@H](Cc1ccccc1)NC(=O)c1ccc(C(C)(C)C)cc1)C(=O)N[C@@H](CO)C(=O)OC | 5-hydroxytryptamine receptor 5A (HTR5A, Homo sapiens, UniProt P47898) | ligand displacement, radioligand | 10 µM | remaining binding | 93.1%
Cn1cc(-c2cccc(N3CCc4c(sc5c4CC(C)(C)C5)C3=O)c2CO)cc(Nc2ccncn2)c1=O | Mast/stem cell growth factor receptor Kit (KIT, Homo sapiens, UniProt P10721, T670I) | enzyme activity, inhibitor | 1 µM | inhibition | 0%
OC[C@H]1CNCCN1C[C@@H]1CCCN1C[C@H](CC1CCCCC1)N1CCN(CCc2ccc(Cl)c(Cl)c2)[C@H](Cc2ccc(O)cc2)C1 | Oprm1 | ligand displacement, radioligand | 0.5 µM, 1 h, pH 7.5, cell membranes | remaining binding | 105%
